The list is not random: actives were taken first. Their share in the collection is about 3.1%.
ADAM17 inh: inhibitors of human ADAM17. hit rate 0.83% among 370,000. recombinant ADAM17, EDANS/DABCYL FRET peptide cleavage. inhibition, % at 6.95 µM;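 active means inhibition above the mean of compounds lying between control limits plus 3 SD, set per campaign, cut at about 8.5% in these data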;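 further: 0% = DMSO-only wells as the low control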
Target sequence (P78536 215-824 limits assumed): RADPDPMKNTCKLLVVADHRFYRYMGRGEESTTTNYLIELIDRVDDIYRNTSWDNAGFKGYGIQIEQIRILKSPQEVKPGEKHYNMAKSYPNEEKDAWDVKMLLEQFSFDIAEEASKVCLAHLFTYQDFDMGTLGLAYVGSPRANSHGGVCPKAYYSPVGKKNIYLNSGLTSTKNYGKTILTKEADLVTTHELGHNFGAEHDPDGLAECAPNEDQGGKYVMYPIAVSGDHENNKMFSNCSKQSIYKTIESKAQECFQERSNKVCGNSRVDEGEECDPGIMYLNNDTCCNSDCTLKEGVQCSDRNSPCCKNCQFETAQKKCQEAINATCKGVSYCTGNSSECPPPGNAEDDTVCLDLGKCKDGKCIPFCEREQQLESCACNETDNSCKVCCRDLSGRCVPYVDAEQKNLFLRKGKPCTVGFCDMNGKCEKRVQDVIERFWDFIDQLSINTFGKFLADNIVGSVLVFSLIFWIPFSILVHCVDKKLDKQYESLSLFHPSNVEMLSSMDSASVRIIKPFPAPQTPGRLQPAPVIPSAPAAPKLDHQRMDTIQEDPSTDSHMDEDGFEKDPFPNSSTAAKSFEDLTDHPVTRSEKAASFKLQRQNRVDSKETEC
ADAM10 inh: ADAM10 inhibition, QFRET primary screen. inhibition, % at 7 µM. AID 720582. hit rate 0.62% among 370,000. recombinant ADAM10, EDANS/DABCYL FRET peptide cleavage, 3 h;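 active means inhibition above a per-campaign cutoff equal to the mean of compounds falling between control-based bounds plus 3 SD, cut at about 20% in these data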;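 further: 0% = DMSO wells while the 100% control is not disclosed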
V-ATPase pHluor: regulators of yeast V-ATPase proton transport | S. cerevisiae, pHLuorin cytosolic pH fluorescence | response, % at 10 µM | hit rate 0.37% among 350,000 | AID 504577; in the data active means response mostly above about 7.3%, no sharp cut-off; inactive means mostly below about 5.4%; further: actives read high
MPTP inh: inhibitors of mitochondrial permeability transition pore. isolated mouse mitochondria, Ca2+ swelling absorbance, 30 min. inhibition, % at 10 µM. hit rate 1.4% among 360,000. AID 602449;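 active means inhibition of 50% or more, scaled per plate between neutral and stimulator controls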;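 further: 0% = DMSO wells given calcium and 100% = 1 mM EGTA wells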
Lipid droplet: hepatic lipid droplet formation modulation | AML12 mouse hepatocytes, oleate lipid droplets, BODIPY imaging | hit rate 0.4% among 240,000 | inhibition, % at 6.5 µM;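 active means lipid droplet intensity inhibited by at least 50%, with more than 500 cells counted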
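Assay system: AML12 hepatocytes (mouse); Probe or stimulus: oleic acid at 100 µM to induce lipid droplet formation; Dosing: compound at 6.5 µM only; Schedule: compound with oleate, overnight; Detection: fluorescence imaging, 20x objective, two fields per well; Measure: % inhibition of lipid droplet signal.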
aDG glyco up: alpha-DG glycosylation activation; activation, % at 10 µM; AID 624168; hit rate 0.22% among 360,000; Pro5-aDG cells, alpha-DG glycosylation AlphaScreen (IIH6); 0% Pro5, 100% B10-LARGE cell signal;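 active means activation of at least 8% versus controls, or a plate z-score of at least 8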;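 further: Pro5 are CHO cells carrying HIG-tagged alpha-DG that lacks glycosylation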
ADAM10 confirm: confirmation of inhibitors of human ADAM10 | shares compounds with ADAM10 inh | ADAM10 QFRET peptide cleavage, EDANS fluorescence | inhibition, % at 6.95 µM | hit rate 1% among 2,100;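 active means inhibition above about 20% chosen separately for each screening run, limit read from the data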;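 further: 0% = DMSO wells and 100% = marimastat wells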
ADAM17 counter: ADAM17 inhibition, counter-screen for ADAM10 exosite hits; hit rate 0.5% among 2,100; shares compounds with ADAM10 inh; inhibition, % at 6.95 µM; ADAM17 QFRET peptide cleavage, EDANS fluorescence; AID 743214;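 active means mean triplicate inhibition above the solvent-only control wells' mean plus 3 SD, cut at about 12% in these data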;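 further: 0% = DMSO wells and 100% = marimastat wells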
An asterisk follows results filed as active; i = inactive; x = not tested or not shown.

SMILES | ADAM17 inh | ADAM10 inh | V-ATPase pHluor | MPTP inh | Lipid droplet | aDG glyco up | ADAM10 confirm | ADAM17 counter
CCCN(CCC)C(=S)NC(=O)c1ccc(-c2ccccc2)cc1 | 5 | 24* | -2 | 2 | 6 | 0 | 3 | 1
CCOC(=O)C1CCN(C(=O)Cn2cc(C(=O)c3ccco3)c3ccccc32)CC1 | -4 | 64* | -1 | 0 | 0 | 0 | 4 | 2
O=C(O)c1ccc(C#Cc2cccc(F)c2)cn1 | -3 | 26* | x | x | x | x | 1 | 1
O=C(CSc1nnc(-c2ccccc2)n1-c1ccccc1)NN=Cc1ccc(-c2ccccc2)cc1 | -3 | -4 | x | x | x | x | x | x
CCC(C(=O)Nc1ccccc1N1CCCC1)c1cccc(C)c1 (stereo unspecified) | 1 | 6 | x | x | x | x | x | x
Clc1ccccc1OCCn1cnc2ccccc21 | -2 | -5 | -5 | -1 | -2 | 0 | x | x
COc1ccc(-c2noc(-c3ccccc3C(=O)Nc3cccc(OC)c3)n2)cc1 | 7 | 25* | -4 | 2 | x | 0 | 3 | 1
O=C1CSc2ccc(C(=O)N3CCCC(C(=O)N4CCCCC4)C3)cc2N1 (stereo unspecified) | -2 | -6 | x | x | x | x | x | x
COC(=O)c1sc(NC(=O)c2oc3ccccc3c2C)nc1C | 1 | 3 | -1 | 0 | 0 | 0 | x | x
Cc1ccc(S(=O)(=O)N2CCCCC2)cc1NC(=O)COC(=O)Cc1cccc2ccccc12 | 7 | 20* | -4 | 1 | -12 | 0 | 7 | 2
O=C(NCc1cccnc1)c1cc(-c2ccccc2)on1 | -2 | -1 | 1 | 0 | 11 | 0 | x | x
O=C(Nc1cc(Cl)ccc1-n1cncn1)c1cccc(S(=O)(=O)N2CCOCC2)c1 | -5 | 93* | -5 | 1 | x | 0 | -1 | 0
O=C(Cc1cccs1)N(Cc1cccs1)C1(C(=O)NC2CCCC2)CCCCC1 | -3 | 0 | 2 | 1 | -7 | 0 | x | x
Cn1c(=O)cc(OCCCC(=O)Nc2cc(C(F)(F)F)ccn2)c2ccccc21 | 0 | -2 | x | x | x | x | x | x
Cc1ccccc1S(=O)(=O)N1[C@@H](c2ccccc2)C(C(=O)O)=CC[C@H]1c1ccc(Cl)cc1 | -2 | -3 | 2 | -2 | x | 0 | x | x
CCOC(=O)c1ccc(NC(=O)c2ccc(NS(C)(=O)=O)cc2)cc1 | 3 | 21* | 1 | 0 | 10 | 0 | 0 | 0
C#CCN1CC(N(C)CCOC(=O)CSc2ccccc2)CS1(=O)=O (stereo unspecified) | -2 | -4 | x | x | x | x | x | x
Cc1ccc(OCCNC(=O)c2cccc(S(=O)(=O)NCc3ccccc3)c2)cc1 | 3 | 21* | 10 | 0 | x | 0 | 2 | 0
CCOc1ccc(NC(=O)C2C(c3ccccc3)C2(Cl)Cl)cc1 (stereo unspecified) | 8 | 20* | -1 | 6 | -4 | 0 | 7 | 1
CC(O)(c1cccc(F)c1)c1nc(-c2ccc3ccccc3c2)cs1 (stereo unspecified) | 8 | 18 | x | 2 | x | 0 | x | x
CC(C)(C)NC(=O)NC(=O)COc1ccc(Br)cc1Br | 6 | 20* | -4 | 0 | -4 | 1 | 2 | 0
CCCOc1ccc(-c2nc(OCC)c3ccccc3n2)cc1 | -2 | -5 | -1 | 5 | -1 | 0 | x | x
COc1cc(O)c(C(CC(=O)N2CCCC(C)C2)c2ccccc2)c(OC)c1 (stereo unspecified) | -4 | -5 | x | x | x | x | x | x
COc1ccc(-c2cn(-c3ccc(C)cc3C)c(=S)[nH]2)cc1OC | 8 | 20* | -1 | 0 | x | 0 | 4 | 2
CC(C)NC(=O)c1onc(CSc2cccc3ccccc23)c1C(=O)O | -4 | 86* | 5 | 3 | x | 0 | -1 | 1
SMILES | ADAM17 inh | ADAM10 inh | V-ATPase pHluor | MPTP inh | Lipid droplet | aDG glyco up | ADAM10 confirm | ADAM17 counter
O=C(COC(=O)c1cc(-c2ccccc2)nc2ccccc12)Nc1ccc2c(c1)OCO2 | -5 | -8 | -1 | 12 | -6 | 0 | x | x
Cc1ccc(S(=O)(=O)N(CCC(=O)Nc2ccc(OC(F)(F)F)cc2)c2ccccc2)cc1 | 8 | 21* | 5 | 39 | -36 | 0 | 9 | 2
CC(=O)Nc1sc2c(c1C#N)CCCC2 | -1 | -2 | 3 | 1 | 5 | 0 | x | x
Cc1ccc(CNC(=S)Nc2ccc(OC(F)F)cc2C)cc1 | 3 | 7 | 4 | 9 | 17 | 0 | x | x
COc1ccccc1NC(=O)CN(c1ccc(C23CC4CC(CC(C4)C2)C3)cc1)S(C)(=O)=O | 4 | 22* | 0 | 1 | x | 2 | 16 | 5
O=C(NCC(c1ccccc1)c1ccccc1)[C@H](Cc1c[nH]c2ccccc12)NC1(C(=O)NC2CCCCC2)CCCC1 | -3 | 2 | x | x | x | x | x | x
CC[C@@]12C(=O)N(c3cccc(Br)c3)C(=O)N1[C@H](c1cccc(C)c1)[C@@H]1C(=O)N(Cc3ccccc3)C(=O)[C@@H]12 | 8 | 21* | 0 | 1 | x | 0 | 5 | 2
COC(=O)[C@]12C[C@H](CC(=O)N3CCCCC3)C(=O)N(Cc3ccc(Cl)cc3Cl)C1=C[C@H](C(C)(C)C)O[C@@H]2C | -4 | -6 | x | x | x | x | x | x
O=c1cc(O)c(-c2ccc(Cl)cc2)c(Cl)[nH]1 | -1 | -1 | -3 | 2 | 1 | 0 | x | x
O=[N+]([O-])c1cc(CN2CCN(c3ccccc3)CC2)c(O)c2ncccc12 | 6 | 20* | 6.6* | 2 | -51 | 1 | 6 | 1
Cc1ccc2c(c1)/C(=C/c1ccc(F)cc1)C(=O)N2 | 3 | 22* | -1 | 0 | -20 | 0 | 1 | 0
COc1ncc(-c2cc(C(C)=O)c3n(c2=O)CCC3)c(OC)n1 | -2 | -1 | x | x | x | x | x | x
COc1ccccc1N1C(=O)C(Cl)=C(Nc2ccccc2O)C1=O | 7 | 22* | -3 | 6 | -23 | 0 | 14 | 5
CCOC(=O)C1C(=O)C=C(C)C(C(=O)OCC)C1c1cccc([N+](=O)[O-])c1 (stereo unspecified) | 1 | 20* | -1 | -1 | -12 | 0 | 2 | 0
Cc1cccc([C@@H]2[C@@H]3C(=O)N(Cc4ccccc4)C(=O)[C@@H]3[C@]3(Cc4ccccc4)C(=O)N(c4ccc(C(F)(F)F)cc4)C(=O)N23)c1 | 8 | 20* | 2 | 0 | x | 1 | 13 | 7
Clc1cccc(CON/C=N/c2ncnc3sccc23)c1 | 6 | 21* | -1 | 1 | x | 2 | 2 | 1
